Key:
ovine COX-1 = target: T1, ovine COX-1 (Ovis aries, UniProt P05979); experiment: In vitro COX assay; assay type: biochemical; settings: for increase in potency toward COX-1: compared to 10a; for decrease in potency toward COX-1: compared to 10r
T1 sequence (P05979 25-600): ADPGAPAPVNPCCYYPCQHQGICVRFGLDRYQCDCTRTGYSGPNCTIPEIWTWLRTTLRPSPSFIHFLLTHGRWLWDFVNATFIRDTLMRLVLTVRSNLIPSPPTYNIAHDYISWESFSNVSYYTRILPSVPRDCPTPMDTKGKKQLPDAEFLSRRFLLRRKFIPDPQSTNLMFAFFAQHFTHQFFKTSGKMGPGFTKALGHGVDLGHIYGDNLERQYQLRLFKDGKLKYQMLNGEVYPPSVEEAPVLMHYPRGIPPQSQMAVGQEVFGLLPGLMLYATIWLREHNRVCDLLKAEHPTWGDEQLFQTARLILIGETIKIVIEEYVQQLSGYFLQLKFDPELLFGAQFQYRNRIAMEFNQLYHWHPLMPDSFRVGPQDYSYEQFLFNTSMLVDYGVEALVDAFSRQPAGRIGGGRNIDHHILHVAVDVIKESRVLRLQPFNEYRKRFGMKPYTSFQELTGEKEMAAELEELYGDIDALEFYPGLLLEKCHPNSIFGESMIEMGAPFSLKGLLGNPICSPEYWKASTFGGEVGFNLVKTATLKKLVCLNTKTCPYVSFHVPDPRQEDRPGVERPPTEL

rat brain FAAH = target: T2, rat brain FAAH (Rattus norvegicus, UniProt P97612); experiment: In vitro rat FAAH radiometric assay; assay type: biochemical
T2 sequence (P97612 1-579): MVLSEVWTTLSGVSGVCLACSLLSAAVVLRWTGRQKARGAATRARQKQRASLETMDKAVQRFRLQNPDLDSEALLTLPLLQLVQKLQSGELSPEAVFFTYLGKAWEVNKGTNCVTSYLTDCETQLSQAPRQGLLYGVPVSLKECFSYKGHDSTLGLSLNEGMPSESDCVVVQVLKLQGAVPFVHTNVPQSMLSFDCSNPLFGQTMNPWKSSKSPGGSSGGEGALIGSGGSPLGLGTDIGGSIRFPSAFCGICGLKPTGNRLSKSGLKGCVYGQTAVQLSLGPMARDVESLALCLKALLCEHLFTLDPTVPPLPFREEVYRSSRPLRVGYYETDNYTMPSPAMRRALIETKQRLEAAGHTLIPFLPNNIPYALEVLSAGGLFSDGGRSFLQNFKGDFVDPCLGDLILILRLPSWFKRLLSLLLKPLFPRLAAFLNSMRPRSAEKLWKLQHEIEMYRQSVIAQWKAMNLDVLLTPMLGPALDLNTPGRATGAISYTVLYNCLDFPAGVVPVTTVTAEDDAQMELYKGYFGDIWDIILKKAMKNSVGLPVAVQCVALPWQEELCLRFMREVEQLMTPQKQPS

FAAH and COX = settings: mice; cited from earlier work
mouse models of IBD = settings: cited from earlier work
[1] = tested on: panel of >90 biologically relevant receptors, enzymes and ion channels; settings: cited from earlier work
human recombinant COX-2 = target: T3, human recombinant COX-2 (Homo sapiens, UniProt P35354); experiment: In vitro COX assay; assay type: biochemical; settings: compared to 10r
T3 sequence (P35354 18-604): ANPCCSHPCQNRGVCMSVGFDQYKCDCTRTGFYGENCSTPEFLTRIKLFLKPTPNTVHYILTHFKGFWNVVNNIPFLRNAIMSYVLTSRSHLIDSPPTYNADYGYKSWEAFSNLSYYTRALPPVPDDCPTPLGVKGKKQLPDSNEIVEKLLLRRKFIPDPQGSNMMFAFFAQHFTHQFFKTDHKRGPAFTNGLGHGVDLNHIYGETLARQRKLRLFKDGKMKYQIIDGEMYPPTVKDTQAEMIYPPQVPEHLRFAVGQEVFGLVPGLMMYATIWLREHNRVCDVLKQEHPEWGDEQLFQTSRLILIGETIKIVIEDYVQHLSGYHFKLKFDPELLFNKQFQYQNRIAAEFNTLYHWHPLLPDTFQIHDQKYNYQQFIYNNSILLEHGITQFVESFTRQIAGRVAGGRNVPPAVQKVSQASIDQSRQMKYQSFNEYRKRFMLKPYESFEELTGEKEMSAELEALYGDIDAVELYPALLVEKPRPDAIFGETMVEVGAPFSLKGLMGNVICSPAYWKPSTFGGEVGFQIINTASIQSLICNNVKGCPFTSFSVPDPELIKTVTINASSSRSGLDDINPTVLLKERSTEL

[2] = tested on: panel of >90 biologically relevant receptors, enzymes and ion channels; experiment: Off-target panel of >90 biologically relevant targets; settings: Table S1
[3] = tested on: COX products (6-keto-PGF1α, TXB2) and FAAH substrate OEA in plasma; assay type: in vivo; settings: mice, 1 mg/kg intravenous, 1 h, vs vehicle
In short: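 Mice, randomised in groups of 6 and handled blind, were decapitated under anaesthesia 1 h after a 1 mg/kg intravenous dose. Heparinised cardiac blood (0.3 mL) was spun at 2000×g for 30 min to give plasma. OEA was extracted with cold acetone containing [²H₄]-OEA and quantified by LC/MS (MRM) against a 1 nM–10 µM calibration curve. 6-keto-PGF1α and […] were measured by ELISA kit. Values are mean ± s.e.m. (n=6), compared with vehicle by two-tailed Student's t test.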

CC(C(=O)O)c1ccc(-c2cccc(OC(=O)NCC3CCCCC3)c2)c(F)c1 (racemic) [Compound 10e, (±)-2-[4-[3-(cyclohexylmethylcarbamoyloxy)phenyl]-3-fluoro-phenyl]propanoic acid]
increase in potency toward COX-1 (ovine COX-1): 10 fold | increase in potency toward FAAH (rat brain FAAH; compared to 10a): 23 fold

CCCCCCNC(=O)Oc1cccc(-c2ccc(C(=O)O)cc2F)c1 [Compound 21c, 3-fluoro-4-[3-(hexylcarbamoyloxy)phenyl]benzoic acid]
decrease in potency toward FAAH (rat brain FAAH; compared to 10r): 3 fold

CCCCCCNC(=O)Oc1cccc(-c2ccc(CC(=O)O)cc2F)c1 [Compound 18b, 2-[3-fluoro-4-[3-(hexylcarbamoyloxy)phenyl]phenyl]acetic acid]
decrease in potency toward COX-1 (ovine COX-1): 180 fold | decrease in potency toward FAAH (rat brain FAAH; compared to 10r): 2 fold

CCCCCCNC(=O)Oc1ccccc1-c1ccc(C(C)C(=O)O)cc1F (racemic) [Compound 15a, (±)-2-[3-fluoro-4-[2-(hexylcarbamoyloxy)phenyl]phenyl]propanoic acid]
decrease in potency toward COX-1 (ovine COX-1): 60 fold | decrease in potency toward FAAH (rat brain FAAH; compared to 10r): 70 fold

CCCCCCNC(=O)Oc1cccc(-c2ccc(C(C)CO)cc2F)c1 (racemic) [Compound 12, (±)-[3-[2-fluoro-4-(2-hydroxy-1-methyl-ethyl)phenyl]phenyl] N-hexylcarbamate]
decrease in potency toward COX-1 (ovine COX-1): 100 fold | increase in potency toward FAAH (rat brain FAAH; compared to 10r): 10 fold

CCCCCCNC(=O)Oc1cccc(-c2ccc(C(C)C(=O)O)cc2)c1 (racemic) [Compound 29e, (±)-2-[4-[3-(hexylcarbamoyloxy)phenyl]phenyl]propanoic acid]
increase in potency toward FAAH (rat brain FAAH; compared to 10r): 10 fold

CC(C(=O)O)c1ccc(-c2cccc(OC(=O)NCCC3CCCCC3)c2)c(F)c1 (racemic) [Compound 10f, (±)-2-[4-[3-(2-cyclohexylethylcarbamoyloxy)phenyl]-3-fluoro-phenyl]propanoic acid]
increase in potency toward COX-1 (ovine COX-1): 50 fold | increase in potency toward FAAH (rat brain FAAH; compared to 10a): 400 fold

CC(C(=O)O)c1ccc(-c2cccc(OC(=O)NC3CCC3)c2)c(F)c1 (racemic) [Compound 10c, (±)-2-[4-[3-(cyclobutylcarbamoyloxy)phenyl]-3-fluoro-phenyl]propanoic acid]
increase in potency toward COX-1 (ovine COX-1): 10 fold | loss in potency against FAAH (rat brain FAAH; compared to 10a): 10 fold

CC(C(=O)O)c1ccc(-c2cccc(OC(=O)NCc3ccccc3)c2)c(F)c1 (racemic) [Compound 10j, (±)-2-[4-[3-(benzylcarbamoyloxy)phenyl]-3-fluoro-phenyl]propanoic acid]
increase in potency toward FAAH (rat brain FAAH; compared to 10i): 10 fold

CCCCCCNC(=O)Oc1cccc(-c2ccc(C(C)C(=O)O)cc2F)c1 (racemic) [Compound 10r, (±)-2-[3-fluoro-4-[3-(hexylcarbamoyloxy)phenyl]phenyl]propanoic acid]
engagement of intended targets after oral administration (FAAH and COX): effectively engages its intended targets | anti-inflammatory effects in mouse models of IBD (mouse models of IBD): profound anti-inflammatory effects | COX-dependent gastric toxicity (mouse models of IBD; mouse): without causing COX-dependent gastric toxicity | off-target activities on a panel of >90 biologically relevant targets [1]: no off-target activities

CCCCCCNC(=O)Oc1cccc(-c2ccc(C(C)C(=O)O)cc2C(F)(F)F)c1 (racemic) [Compound 29c, (±)-2-[4-[3-(hexylcarbamoyloxy)phenyl]-3-(trifluoromethyl)phenyl]propanoic acid]
increase in potency toward FAAH (rat brain FAAH; compared to 10r): 6 fold | increase in potency toward COX-2 (human recombinant COX-2): 2 fold

CCCCCCNC(=O)Oc1cccc(-c2ccc([C@H](C)C(=O)O)cc2F)c1 [(+)-10r, (+)-2-[3-fluoro-4-[3-(hexylcarbamoyloxy)phenyl]phenyl]propanoic acid]
off-target activities on a panel of >90 biologically relevant receptors, enzymes (including NAAA) and ion channels [2]: no off-target activities | plasma level of 6-keto-PGF1α (stable metabolite of prostacyclin) [3]: lowered | plasma level of TXB2 (stable metabolite of TXA2) [3]: lowered | plasma level of the FAAH substrate OEA [3]: increased

— publication PMC4752335 (European journal of medicinal chemistry, 2015)
